Where a SMILES comes first, the peptide text is derived from it. [ ]: non-standard residue; d: D form. d2Nal = N[C@H](Cc1ccc2ccccc2c1)C(=O)O; d(hPhe) = N[C@H](CCc1ccccc1)C(=O)O; Aib = CC(C)(N)C(=O)O

The assay is filed under the species Rattus norvegicus. Briefly: Effective concentration for ability to release growth hormone from rat pituitary cells. As to conditions: Pituitary gland cell. It is filed as functional, cell-based. Put shortly:
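Rat anterior pituitaries were digested with 0.2% collagenase, 0.2% hyaluronidase and 200 U/mL DNase I. Cells were plated at 1.0 × 10⁵ cells/mL in DMEM with 7.5% horse serum and 5.0% fetal calf serum and cultured 3 days. After washes in medium with 20 mM HEPES pH 7.4, cells were exposed to compound for 15 min at 37 °C. Released GH was measured by RIA. EC50 was referenced to the maximal GH level from 10^-8 M KP-102.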
Turning to `NCCNC(=O)[C@@H](Cc1ccccc1)NC(=O)CN1C(=O)CCS(=O)(=O)c2ccccc21`, the EC50 (commonly the midpoint of the concentration-response curve) was found to be 1 µM.

The molecule `NCC(O)CNC(=O)[C@@H](Cc1ccc2ccccc2c1)NC(=O)CCCN1C(=O)CCSc2ccccc21` (some centres undefined) registered a concentration giving a half-maximal response (EC50) of 0.001 µM. `C[C@H](NC(=O)[C@@H](Cc1c[nH]c2ccccc12)NC(=O)[C@@H](N)Cc1c[nH]cn1)C(=O)N[C@@H](Cc1c[nH]c2ccccc12)C(=O)N[C@H](Cc1ccccc1)C(=O)N[C@H](CCCCN)C(N)=O` yielded a concentration giving a half-maximal response (EC50) of 0.1 µM. This EC50 lies about 100-fold higher than the previous one.

Molecule `NCCNC(=O)[C@H](Cc1ccccc1)NC(=O)CN1C(=O)CCSc2ccccc21` showed a concentration giving a half-maximal response (EC50) of 1 µM. This EC50 is about 10-fold higher than that of the molecule before. On to `CCOC(=O)[C@@H](CCc1ccccc1)NC(=O)[C@@H](Cc1c[nH]c2ccccc12)NC(=O)C(C)(C)N` (H-[Aib]-[dW]-[d(hPhe)]-OEt), for which the half-maximal effective concentration (EC50) was determined as 0.003 µM. `C[C@H](NC(=O)[C@@H](Cc1ccc2ccccc2c1)NC(=O)[C@@H](C)N)C(=O)N[C@@H](Cc1c[nH]c2ccccc12)C(=O)N[C@H](Cc1ccccc1)C(=O)N[C@@H](CCCCN)C(=O)O` (H-[dA][d2Nal]AW[dF]K-OH) yielded a 50% effective concentration (EC50) of 0.001 µM. As to `C[C@H](NC(=O)[C@@H](Cc1ccccc1)NC(=O)[C@@H](C)N)C(=O)N[C@@H](Cc1ccccc1)C(=O)N[C@H](Cc1ccccc1)C(=O)N[C@@H](CCCCN)C(N)=O` (H-[dA][dF]AF[dF]K-NH2), the EC50 is 0.01 µM.

`C[C@H](NC(=O)[C@@H](Cc1ccc2ccccc2c1)NC(=O)[C@@H](C)N)C(=O)N[C@@H](Cc1c[nH]c2ccccc12)C(=O)N[C@H](Cc1ccccc1)C(=O)O`: the 50% effective concentration (EC50) was found to be 0.01 µM. That is a double-digit nanomolar value. With `NCCNC(=O)[C@@H](Cc1ccc2ccccc2c1)NC(=O)CN1C(=O)CCS(=O)(=O)c2ccccc21`, the midpoint of the response, the EC50, lay at 0.1 µM. Consider `C[C@H](NC(=O)[C@@H](Cc1ccc2ccccc2c1)NC(=O)[C@@H](C)N)C(=O)N[C@@H](Cc1c[nH]c2ccccc12)C(=O)N[C@H](Cc1ccccc1)C(=O)N[C@@H](CCCCN)C(N)=O` [PRALMORELIN] (H-[dA][d2Nal]AW[dF]K-NH2), for which the EC50 turned out to be 0.0002 µM. For the molecule `NC(=O)CN(CCc1ccccc1)C(=O)[C@@H](Cc1ccc2ccccc2c1)NC(=O)[C@@H](Cc1ccc2ccccc2c1)NC(=O)C1CCNCC1`, the EC50 stood at 0.0001 µM. This EC50 is about 2-fold lower than that of the molecule before. `NCCNC(=O)[C@@H](Cc1ccc2ccccc2c1)NC(=O)CCN1C(=O)CCS(=O)(=O)c2ccccc21` showed an EC50 of 0.01 µM.

In turn, `O=C(N[C@H](Cc1ccc2ccccc2c1)C(=O)N[C@@H](CO)Cc1ccc2ccccc2c1)C1CCNCC1` returned an EC50 of 0.0018 µM. Next, `CC(C)[C@H](NC(=O)[C@@H](Cc1c[nH]c2ccccc12)NC(=O)[C@@H](N)Cc1c[nH]cn1)C(=O)N[C@@H](Cc1c[nH]c2ccccc12)C(=O)N[C@H](Cc1ccccc1)C(=O)N[C@@H](CCCCN)C(N)=O` (H-H[dW]VW[dF]K-NH2): > 1 µM.

The record behind these values is ChEMBL document CHEMBL1134283, “Rational design, discovery, and synthesis of a novel series of potent growth hormone secretagogues” (J Med Chem, 2001).
